Laboratory results from ChEMBL document CHEMBL2440018 (J Med Chem, 2013).
The source made the active and inactive calls. No cut-off for these calls is given here.

Experiments:
[1] = target: T1, Interstitial collagenase (Homo sapiens) (UniProt P03956); assay: Inhibition of human recombinant MMP-1 catalytic domain at 50 uM by fluorescence spectrophotometric analysis relative to control
T1 sequence (whole entry): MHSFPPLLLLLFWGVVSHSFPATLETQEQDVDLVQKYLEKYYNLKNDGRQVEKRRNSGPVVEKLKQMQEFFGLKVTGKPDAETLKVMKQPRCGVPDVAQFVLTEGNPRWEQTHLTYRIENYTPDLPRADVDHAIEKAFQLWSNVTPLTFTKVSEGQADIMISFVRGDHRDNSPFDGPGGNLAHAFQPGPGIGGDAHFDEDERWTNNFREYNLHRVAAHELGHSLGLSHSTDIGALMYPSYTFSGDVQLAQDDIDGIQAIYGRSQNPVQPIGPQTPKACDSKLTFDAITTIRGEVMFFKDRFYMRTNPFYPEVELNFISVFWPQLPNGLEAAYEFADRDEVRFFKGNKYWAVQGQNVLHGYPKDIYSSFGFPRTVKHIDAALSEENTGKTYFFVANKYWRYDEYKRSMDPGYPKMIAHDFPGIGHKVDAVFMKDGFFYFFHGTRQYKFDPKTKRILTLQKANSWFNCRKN

[2] = target: 72 kDa type IV collagenase (Homo sapiens, UniProt P08253); assay: Inhibition of human recombinant MMP-2 using MOCAcPLGLA2pr(Dnp)AR-NH2 as substrate by fluorescence spectrophotometric analysis
[3] = target: Stromelysin-1 (Homo sapiens) (UniProt P08254); assay: Inhibition of human recombinant MMP-3 catalytic domain at 50 uM by fluorescence spectrophotometric analysis relative to control
[4] = target: T2, Matrilysin (Homo sapiens) (UniProt P09237); assay: Inhibition of human recombinant MMP-7 at 50 uM by fluorescence spectrophotometric analysis relative to control
T2 sequence (whole entry): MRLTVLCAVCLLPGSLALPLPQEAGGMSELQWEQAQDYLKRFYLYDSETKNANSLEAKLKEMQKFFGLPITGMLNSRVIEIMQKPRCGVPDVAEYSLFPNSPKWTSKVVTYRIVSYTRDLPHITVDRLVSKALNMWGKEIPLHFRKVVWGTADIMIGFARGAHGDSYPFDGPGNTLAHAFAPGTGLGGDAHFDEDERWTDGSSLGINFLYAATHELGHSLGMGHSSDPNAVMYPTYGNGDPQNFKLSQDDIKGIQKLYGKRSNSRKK

Liver [5] = assay: Metabolic stability in rat liver S9 fraction assessed as formation of 4-(4-(thiiran-2-ylmethylsulfonyl)phenoxy)phenol after 5 mins by reversed-phase LC/MS analysis; type: ADME, subcellular; conditions: s9, 5 min
Method in brief: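 Male rat liver S9 (1.0 mg) incubated with 10 μM compound (final) and 0.5 mM NADPH (final) in 50 mM potassium phosphate, pH 7.4, 37 °C. Aliquots taken at several time points. Reactions quenched with one volume acetonitrile containing internal standard, centrifuged, supernatant run on reversed-phase UPLC/ESI-MRM. Quantified by peak area ratio to internal standard.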

[6] = target: MMP-2/MMP-9 (Homo sapiens) (UniProt P08253+P14780); assay: Selectivity ratio of Ki for human recombinant MMP-9 catalytic domain to Ki for human recombinant MMP-2
[7] = target: T3, Matrix metalloproteinase-14 (Homo sapiens, UniProt P50281); assay: Inhibition of human recombinant MMP-14 catalytic domain using MOCAcPLGLA2pr(Dnp)AR-NH2 as substrate by fluorescence spectrophotometric analysis
[8] = target: T4, Matrix metalloproteinase-9 (Homo sapiens, UniProt P14780); assay: Inhibition of human recombinant MMP-9 catalytic domain using MOCAcPLGLA2pr(Dnp)AR-NH2 as substrate by fluorescence spectrophotometric analysis
[9] = target: MMP-2/MMP-14 (Homo sapiens) (UniProt P50281+P08253); assay: Selectivity ratio of Ki for human recombinant MMP-14 catalytic domain to Ki for human recombinant MMP-2
Homo sapiens = species: Homo sapiens; assay: Selectivity ratio of Ki for human recombinant MMP-8 catalytic domain to Ki for human recombinant MMP-2
Liver [10] = assay: Elimination half life in rat liver S9 fraction at 10 uM by reversed-phase UPLC/ESI-MRM analysis; type: ADME, subcellular; conditions: s9, 10 µM
Method in brief: (§1)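 Male rat liver S9 (1.0 mg) with 0.5 mM NADPH and 10 µM compound (both final) in 50 mM potassium phosphate, pH 7.4, at 37 °C, sampled over time. Aliquots were stopped with acetonitrile containing internal standard, and the supernatant was run by UPLC/ESI-MRM. Half-lives used first-order kinetics on peak-area ratios to internal standard.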

Liver [11] = assay: Primary phase half life in rat liver S9 fraction at 10 uM by reversed-phase UPLC/ESI-MRM analysis; type: ADME, subcellular; conditions: s9, 10 µM; method in brief: as §1
[12] = target: T3, Matrix metalloproteinase-14; assay: Inhibition of human recombinant MMP-14 catalytic domain using MOCAcPLGLA2pr(Dnp)AR-NH2 as substrate at 50 uM by fluorescence spectrophotometric analysis relative to control
[13] = target: T4, Matrix metalloproteinase-9; assay: Inhibition of human recombinant MMP-9 catalytic domain using MOCAcPLGLA2pr(Dnp)AR-NH2 as substrate at 50 uM by fluorescence spectrophotometric analysis relative to control

Sequence of 72 kDa type IV collagenase (P08253 whole entry, the tested form may be a part): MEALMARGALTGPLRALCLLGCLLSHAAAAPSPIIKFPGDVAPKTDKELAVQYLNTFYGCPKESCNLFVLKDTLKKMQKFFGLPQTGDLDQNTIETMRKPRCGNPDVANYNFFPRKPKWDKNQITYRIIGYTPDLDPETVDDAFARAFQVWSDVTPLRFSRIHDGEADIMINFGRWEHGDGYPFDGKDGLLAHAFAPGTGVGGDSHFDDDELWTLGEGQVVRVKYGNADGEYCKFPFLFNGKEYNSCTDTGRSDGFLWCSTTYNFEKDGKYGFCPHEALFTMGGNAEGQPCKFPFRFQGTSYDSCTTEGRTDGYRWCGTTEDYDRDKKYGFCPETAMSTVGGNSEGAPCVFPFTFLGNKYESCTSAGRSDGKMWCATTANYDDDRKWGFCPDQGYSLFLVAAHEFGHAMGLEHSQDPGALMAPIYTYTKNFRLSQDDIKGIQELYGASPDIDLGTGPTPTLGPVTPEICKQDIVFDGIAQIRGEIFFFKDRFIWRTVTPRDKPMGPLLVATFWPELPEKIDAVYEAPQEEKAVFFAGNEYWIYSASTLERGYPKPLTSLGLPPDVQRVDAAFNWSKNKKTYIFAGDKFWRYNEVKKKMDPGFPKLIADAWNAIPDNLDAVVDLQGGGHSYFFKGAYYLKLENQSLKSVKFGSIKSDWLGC
T4 sequence (P14780 whole entry, the tested form may be a part): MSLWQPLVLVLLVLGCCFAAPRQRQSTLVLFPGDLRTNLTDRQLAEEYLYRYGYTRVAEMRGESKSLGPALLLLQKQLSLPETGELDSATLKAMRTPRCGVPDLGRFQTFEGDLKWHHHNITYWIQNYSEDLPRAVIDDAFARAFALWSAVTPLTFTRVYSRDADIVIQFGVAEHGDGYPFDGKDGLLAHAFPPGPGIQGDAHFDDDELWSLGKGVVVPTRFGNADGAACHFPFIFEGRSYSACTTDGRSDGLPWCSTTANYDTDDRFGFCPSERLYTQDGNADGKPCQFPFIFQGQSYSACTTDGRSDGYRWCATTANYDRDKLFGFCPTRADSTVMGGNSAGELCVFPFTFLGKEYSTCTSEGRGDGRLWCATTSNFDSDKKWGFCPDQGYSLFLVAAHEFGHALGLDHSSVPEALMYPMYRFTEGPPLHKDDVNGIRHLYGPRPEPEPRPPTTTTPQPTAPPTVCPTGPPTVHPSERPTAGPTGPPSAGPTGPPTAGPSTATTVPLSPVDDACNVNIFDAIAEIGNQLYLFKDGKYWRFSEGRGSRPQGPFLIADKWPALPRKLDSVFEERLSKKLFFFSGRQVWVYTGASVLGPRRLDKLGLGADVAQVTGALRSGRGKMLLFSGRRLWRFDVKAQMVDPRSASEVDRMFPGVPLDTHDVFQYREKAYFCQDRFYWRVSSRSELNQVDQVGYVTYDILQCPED

Row | SMILES | inhibition [1] | Ki [2] [nM] | inhibition [3] [%] | inhibition [4] | Stability (Liver [5]) | Ratio Ki [6] | Ki [7] [nM] | Ki [8] [nM] | Ratio Ki [9] | Ratio Ki (Homo sapiens) | beta t1/2 (Liver [10]) [min] | alphat1/2 (Liver [11]) [min] | inhibition [12] [%] | inhibition [13] [%]
1 | CCOC(=O)Oc1ccc(Oc2ccc(S(=O)(=O)CC3CS3)cc2)cc1 (centres undefined) | inactive | 230 | 39 | 9% | Unstable | 2 | 2700 |  |  |  |  |  |  | 
2 | CNC(=O)Nc1ccc(Oc2ccc(S(=O)(=O)CC3CS3)cc2)cc1 (centres undefined) | inactive | 240 | 21 | 8% |  | 20 | 19000 | 9900 | 20 | 20 |  |  |  | 
3 | CCCOC(=O)Oc1ccc(Oc2ccc(S(=O)(=O)CC3CS3)cc2)cc1 (centres undefined) | inactive | 310 | 29 | 10% |  | 2 | 2800 | 1000 |  |  |  |  |  | 
4 | Nc1ccc(Oc2ccc(S(=O)(=O)CC3CS3)cc2)cc1 (centres undefined) |  |  |  |  |  |  |  |  |  |  | 59 | 14 |  | 
5 | CC(C)NC(=O)Oc1ccc(Oc2ccc(S(=O)(=O)CC3CS3)cc2)cc1 (centres undefined) | inactive | 690 | 3 | inactive |  | 20 |  |  | 20 | 20 |  |  | 30 | 22
6 | CCCOC(=O)Nc1ccc(Oc2ccc(S(=O)(=O)CC3CS3)cc2)cc1 (centres undefined) | inactive | 490 | 27 | inactive |  | 2 | 2100 | 1100 |  |  |  |  |  | 
7 | CCCNC(=O)Oc1ccc(Oc2ccc(S(=O)(=O)CC3CS3)cc2)cc1 (centres undefined) | inactive | 760 | 38 | 2% |  | 20 | 27000 | 52000 | 20 | 20 |  |  |  | 
8 | CC(C)NC(=O)Nc1ccc(Oc2ccc(S(=O)(=O)CC3CS3)cc2)cc1 (centres undefined) | inactive | 420 | 4 | 6% |  | 20 |  |  | 20 | 20 |  |  | 37 | 26
